Experimental data published in ChEMBL document CHEMBL1126276, “Synthesis and antimalarial properties of 1-imino derivatives of 7-chloro-3-substituted-3,4-dihydro-1,9(2H,10H)-acridinediones and related structures” (J Med Chem, 1992).

Columns and labels:
[1] = test system: Plasmodium berghei; assay: Antimalarial activity was measured against mice (Mus musculus) infected with Plasmodium berghei by subcutaneous administration of 160 mg/kg dose; type: organism-based; set-up: dose 160 mg/kg, route subcutaneous; conditions: in vivo, sc
How it was run: (§1)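 […] in mice infected with a normal drug-sensitive P. berghei strain. Compound dissolved or suspended in sesame or peanut oil, given as a single subcutaneous dose 72 h postinfection.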

[2] = test system: Plasmodium berghei; assay: Antimalarial activity was measured against mice (Mus musculus) infected with Plasmodium berghei by subcutaneous administration of 320 mg/kg dose; type: organism-based; set-up: dose 320 mg/kg, route subcutaneous; conditions: in vivo, sc; how it was run: as §1
[3] = test system: Plasmodium berghei; assay: Antimalarial activity was measured against mice (Mus musculus) infected with Plasmodium berghei by subcutaneous administration of 640 mg/kg dose; type: organism-based; set-up: dose 640 mg/kg, route subcutaneous; conditions: in vivo, sc; how it was run: as §1
[4] = test system: Plasmodium berghei; assay: Antimalarial activity was measured against mice (Mus musculus) infected with Plasmodium berghei by subcutaneous administration of 80 mg/kg dose; type: organism-based; set-up: dose 80 mg/kg, route subcutaneous; conditions: in vivo, sc; how it was run: as §1
[5] = test system: Plasmodium berghei; assay: (§2) Antimalarial activity in Plasmodium berghei infected mice (Mus musculus) after 40 mg/kg subcutaneous dose; type: functional; how it was run: as §1
[6] = test system: Plasmodium berghei; assay: (§3) Antimalarial activity in Plasmodium berghei infected mice (Mus musculus) after 20 mg/kg subcutaneous dose; type: functional; how it was run: as §1
[7] = test system: Plasmodium berghei; assay: Antimalarial activity was measured against mice (Mus musculus) infected with Plasmodium berghei by subcutaneous administration of 40 mg/kg dose; type: organism-based; set-up: dose 40 mg/kg, route subcutaneous; conditions: in vivo, sc; how it was run: as §1
[8] = test system: Plasmodium berghei; assay: Antimalarial activity in Plasmodium berghei infected mice (Mus musculus) after 10 mg/kg subcutaneous dose; type: functional
How it was run: (§4)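 Normal drug-sensitive P. berghei strain in mice. Compound dissolved or suspended in sesame or peanut oil, given parenterally as a single subcutaneous dose 72 h postinfection.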

[9] = test system: Plasmodium berghei; assay: Antimalarial activity in Plasmodium berghei infected mice (Mus musculus) after subcutaneous 320 mg/kg dose; type: functional; how it was run: as §4
[10] = test system: Plasmodium berghei; assay: Antimalarial activity in Plasmodium berghei infected mice (Mus musculus) after subcutaneous 160 mg/kg dose; type: functional; how it was run: as §4
[11] = test system: Plasmodium berghei; assay: (§5) Antimalarial activity in Plasmodium berghei infected mice (Mus musculus) after 80 mg/kg subcutaneous dose; type: functional; how it was run: as §4
[12] = test system: Plasmodium berghei; assay: as §2; type: functional; how it was run: as §4; remark: listed apart in the source
[13] = test system: Plasmodium berghei; assay: as §3; type: functional; how it was run: as §4; remark: listed apart in the source
[14] = test system: Plasmodium berghei; assay: Antimalarial activity in Plasmodium berghei infected mice (Mus musculus) after subcutaneous 640 mg/kg dose; type: functional; how it was run: as §4
[15] = test system: Plasmodium berghei; assay: Antimalarial activity Plasmodium berghei infected mice (Mus musculus) after 640 mg/kg subcutaneous dose; type: functional; how it was run: as §1
[16] = test system: Plasmodium berghei; assay: Antimalarial activity in Plasmodium berghei infected mice (Mus musculus) after 320 mg/kg subcutaneous dose; type: functional; how it was run: as §1
[17] = test system: Plasmodium berghei; assay: as §5; type: functional; how it was run: as §1; remark: listed apart in the source
[18] = test system: Plasmodium berghei; assay: Antimalarial activity in Plasmodium berghei infected mice (Mus musculus) after 160 mg/kg subcutaneous dose; type: functional; how it was run: as §1

SMILES: CN(C)CCC/N=C1\CC(c2ccc(Cl)cc2Cl)Cc2nc3c(Cl)cccc3c(O)c21 (configuration not stated)
- No. of toxic deaths [1]: 5
- No. of toxic deaths [2]: 5
- No. of toxic deaths [3]: 5
- No. of toxic deaths [4]: 4
- Delta mean survival time [5]: 0.5
- Delta mean survival time [6]: 0
- No. of toxic deaths [7]: 1

SMILES: CCCCNC(CC)C/N=C1\CC(c2ccc(Cl)cc2Cl)Cc2nc3ccc(Cl)cc3c(O)c21 (configuration not stated)
- No. of cured mice [8]: 4
- No. of cured mice [9]: 5
- No. of cured mice [10]: 5
- No. of cured mice [11]: 5
- No. of cured mice [12]: 5
- No. of cured mice [13]: 5
- No. of cured mice [14]: 5

SMILES: O=c1c2c(n(O)c3ccc(Cl)cc13)CC(c1ccc(C(F)(F)F)cc1)C/C2=N\CCCNCCO (configuration not stated)
- No. of toxic deaths [2]: 1
- No. of toxic deaths [3]: 4
- No. of cured mice [9]: 4
- Delta mean survival time [5]: 10.7
- No. of cured mice [10]: 5
- No. of cured mice [11]: 5
- Delta mean survival time [6]: 6.4
- No. of cured mice [12]: 3
- No. of cured mice [14]: 1

SMILES: CCN(CC)CCCC(C)/N=C1\CC(c2ccc(C(F)(F)F)cc2)Cc2nc3ccc(Cl)cc3c(O)c21 (configuration not stated)
- No. of toxic deaths [2]: 2
- No. of cured mice [9]: 3
- No. of toxic deaths [4]: 1
- Delta mean survival time [15]: 3.3
- No. of cured mice [10]: 5
- No. of cured mice [11]: 4
- Delta mean survival time [6]: 10.8
- No. of cured mice [12]: 5
- No. of cured mice [13]: 3
- No. of cured mice [14]: 2

SMILES: O=c1c2c(n(O)c3ccc(Cl)cc13)CC(c1cccc(C(F)(F)F)c1)C/C2=N\CCCCN1CCCC1 (configuration not stated)
- No. of toxic deaths [1]: 5
- No. of toxic deaths [2]: 4
- No. of toxic deaths [3]: 5
- Delta mean survival time [16]: 0.5
- Delta mean survival time [5]: 4.6
- Delta mean survival time [17]: 3.7
- No. of toxic deaths [7]: 3

SMILES: CCN(CC)CC/N=C1\CC(c2ccc(C(F)(F)F)cc2)Cc2c1c(=O)c1cc(Cl)ccc1n2O (configuration not stated)
- No. of toxic deaths [1]: 1
- No. of toxic deaths [2]: 1
- No. of toxic deaths [3]: 2
- No. of cured mice [9]: 4
- Delta mean survival time [5]: 10.8
- No. of cured mice [10]: 4
- No. of cured mice [11]: 5
- Delta mean survival time [6]: 10.5
- No. of cured mice [12]: 2
- No. of cured mice [13]: 1
- No. of cured mice [14]: 3

SMILES: CN(C)CCC/N=C1\CC(c2ccc(C(F)(F)F)cc2)Cc2c1c(=O)c1cc(Cl)ccc1n2O (configuration not stated)
- No. of toxic deaths [1]: 2
- No. of toxic deaths [2]: 3
- No. of toxic deaths [3]: 5
- No. of cured mice [9]: 2
- No. of cured mice [10]: 3
- No. of cured mice [11]: 4
- No. of cured mice [12]: 5
- No. of cured mice [13]: 5
- No. of cured mice [14]: 1

SMILES: CC1/C(=N\CCCN(C)C)c2c(n(O)c3ccc(Cl)cc3c2=O)CC1c1ccc(C(F)(F)F)cc1 (configuration not stated)
- No. of toxic deaths [1]: 5
- No. of toxic deaths [2]: 5
- No. of toxic deaths [3]: 5
- Delta mean survival time [5]: 10.2
- No. of cured mice [11]: 5
- Delta mean survival time [6]: 8.1
- No. of cured mice [12]: 2

SMILES: O=c1c2c(n(O)c3ccc(Cl)cc13)CC(c1cccc(C(F)(F)F)c1)C/C2=N\CCCCCCN1CCCCC1 (configuration not stated)
- No. of toxic deaths [1]: 3
- No. of toxic deaths [2]: 5
- No. of toxic deaths [3]: 5
- Delta mean survival time [5]: 4
- No. of cured mice [10]: 2
- Delta mean survival time [17]: 6.4

SMILES: CN(C)CCC/N=C1\CC(c2ccc(C(F)(F)F)cc2)Cc2nc3ccc(Cl)cc3c(O)c21 (configuration not stated)
- No. of toxic deaths [1]: 1
- No. of toxic deaths [2]: 2
- No. of toxic deaths [3]: 3
- No. of cured mice [9]: 2
- No. of cured mice [10]: 3
- No. of cured mice [11]: 5
- Delta mean survival time [6]: 10.4
- No. of cured mice [12]: 5
- No. of cured mice [13]: 3
- No. of cured mice [14]: 2

SMILES: COc1ccccc1C1C/C(=N\CCCN(C)C)c2c(n(O)c3ccc(Cl)cc3c2=O)C1 (configuration not stated)
- No. of toxic deaths [1]: 5
- No. of toxic deaths [3]: 5
- Delta mean survival time [5]: 0.3
- No. of toxic deaths [7]: 1

SMILES: O=c1c2c(n(O)c3ccc(Cl)cc13)CC(c1ccc(C(F)(F)F)cc1)C/C2=N\CCCN1CCCC1 (configuration not stated)
- No. of toxic deaths [2]: 1
- No. of toxic deaths [3]: 4
- No. of cured mice [9]: 3
- Delta mean survival time [5]: 10.8
- No. of cured mice [10]: 5
- No. of cured mice [11]: 5
- Delta mean survival time [6]: 11
- No. of cured mice [12]: 2
- No. of cured mice [13]: 1
- No. of cured mice [14]: 1

SMILES: CN(C)CCC/N=C1\CC(c2ccc(C(F)(F)F)cc2)Cc2nc3cc(Cl)ccc3c(O)c21 (configuration not stated)
- No. of toxic deaths [1]: 5
- No. of toxic deaths [2]: 5
- No. of toxic deaths [3]: 5
- No. of toxic deaths [4]: 3
- Delta mean survival time [5]: 5.4
- Delta mean survival time [17]: 6.4
- Delta mean survival time [6]: 2.1
- No. of toxic deaths [7]: 3

SMILES: CCN(CC)CCCC/N=C1\CC(c2ccc(Cl)cc2Cl)Cc2nc3ccc(Cl)cc3c(O)c21 (configuration not stated)
- No. of cured mice [8]: 2
- No. of cured mice [9]: 5
- No. of cured mice [10]: 5
- No. of cured mice [11]: 5
- No. of cured mice [12]: 5
- No. of cured mice [13]: 5
- No. of cured mice [14]: 5

SMILES: CCN(CC)CCC/N=C1\CC(c2ccc(C(F)(F)F)cc2)Cc2c1c(=O)c1cc(Cl)ccc1n2O (configuration not stated)
- No. of toxic deaths [1]: 3
- No. of toxic deaths [2]: 3
- No. of toxic deaths [3]: 5
- No. of cured mice [9]: 2
- No. of toxic deaths [4]: 3
- Delta mean survival time [5]: 16.8
- No. of cured mice [10]: 2
- No. of cured mice [11]: 2
- Delta mean survival time [6]: 10.1
- No. of cured mice [12]: 3
- No. of cured mice [13]: 2

SMILES: CN(C)CCC/N=C1\CC2(CCCCC2)Cc2c1c(=O)c1cc(Cl)ccc1n2O
- No. of toxic deaths [1]: 5
- No. of toxic deaths [3]: 5
- No. of toxic deaths [7]: 5

SMILES: C=CCNCC/N=C1\CC(c2ccc(C(F)(F)F)cc2)Cc2c1c(=O)c1cc(Cl)ccc1n2O (configuration not stated)
- No. of toxic deaths [2]: 5
- No. of toxic deaths [3]: 5
- No. of toxic deaths [4]: 3
- Delta mean survival time [5]: 8.4
- No. of cured mice [10]: 5
- No. of cured mice [11]: 1
- Delta mean survival time [6]: 7.8
- No. of cured mice [12]: 2

SMILES: O=C1CC(c2ccc(C(F)(F)F)cc2)Cc2c1c(=O)c1cc(Cl)c(F)cc1n2O (configuration not stated)
- No. of toxic deaths [1]: 5
- No. of toxic deaths [2]: 5
- No. of toxic deaths [3]: 5
- No. of toxic deaths [4]: 5
- Delta mean survival time [6]: 9
- No. of toxic deaths [7]: 5

SMILES: CCn1c2c(c(=O)c3cc(Cl)ccc31)C(=O)CC(c1ccc(C(F)(F)F)cc1)C2 (configuration not stated)
- No. of toxic deaths [1]: 2
- No. of toxic deaths [3]: 1
- Delta mean survival time [18]: 0
- Delta mean survival time [5]: 0
- Delta mean survival time [15]: 0
- No. of toxic deaths [7]: 2

SMILES: CCN(CC)CC/N=C1\CC(c2ccc(Cl)cc2Cl)Cc2nc3ccc(Cl)cc3c(O)c21 (configuration not stated)
- No. of cured mice [8]: 5
- No. of cured mice [9]: 5
- No. of cured mice [10]: 5
- No. of cured mice [11]: 5
- No. of cured mice [12]: 5
- No. of cured mice [13]: 5
- No. of cured mice [14]: 5

SMILES: CN(C)CCC/N=C1\CC(c2ccccc2Cl)Cc2c1c(=O)c1cc(Cl)ccc1n2O (configuration not stated)
- No. of toxic deaths [1]: 1
- No. of toxic deaths [3]: 5
- Delta mean survival time [18]: 4
- Delta mean survival time [5]: 3
- No. of toxic deaths [7]: 2

SMILES: O=c1c2c(n(O)c3ccc(Cl)cc13)CC(c1cccc(C(F)(F)F)c1)C/C2=N\CCCCCN1CCCC1 (configuration not stated)
- No. of toxic deaths [1]: 5
- No. of toxic deaths [3]: 5
- Delta mean survival time [5]: 0.6
- No. of toxic deaths [7]: 4
